# Screens: PubChem BioAssay, several laboratories
# beta cell repl = inducers of MIN6 beta-cell proliferation, primary screen, ATP luminescence, uHTS. MIN6 cells proliferation, ATPlite luminescence, 48 h; cells starved in 0.2% serum; 100% = growth in 10% serum. hit rate 0.29% among 330,000. proliferation, % at 10 µM;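 active = compounds whose signal lies at least 3.5 SD above the mean of all wells on their plate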;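 also: 0% = DMSO-treated cells in low-serum medium and 100% = 10% serum control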
# MsrA inh = bovine MsrA enzyme inhibitors, primary screen, biochemical, absorbance, HTS; hit rate 0.75% among 360,000; purified bovine MsrA, absorbance read-out; Methionine sulfoxide reductase A (Bos taurus); inhibition, % at 15.5 µM;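 also: 0% = vehicle wells with enzyme and 100% = reference inhibitor wells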
# SKN-1 inh = suppressors of acrylamide-induced Pgst-4::GFP reporter in worms, primary screen, SKN-1 inhibitor project, whole organism, uHTS, GFP/RFP fluorescence ratio, strain VP596; C. elegans VP596 Pgst-4::GFP/RFP ratio, 24 h; inhibition, % at 21.8 µM; hit rate 0.49% among 360,000; AID 624304, 2012;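 active = interference check ratio from 0.5 to 1.5 plus GFP to RFP signal ratio inhibition reaching or exceeding a fixed threshold, cut at about 30% in these data, passing the limit was not always enough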
# DAGLB inh = DAGLB lipase inhibitors, primary screen, biochemical, fluorescence, HTS; inhibition, % at 5.17 µM; HEK293T DAGLB membrane lysate, EnzChek fluorogenic substrate; Diacylglycerol lipase-beta (Homo sapiens), Q8NCG7; hit rate 0.059% among 340,000; AID 504411, 2011; in the data active = inhibition above about 34%;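 also: 0% = enzyme with vehicle and 100% = wells lacking enzyme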
# Target sequence (Q8NCG7 whole entry, looked up): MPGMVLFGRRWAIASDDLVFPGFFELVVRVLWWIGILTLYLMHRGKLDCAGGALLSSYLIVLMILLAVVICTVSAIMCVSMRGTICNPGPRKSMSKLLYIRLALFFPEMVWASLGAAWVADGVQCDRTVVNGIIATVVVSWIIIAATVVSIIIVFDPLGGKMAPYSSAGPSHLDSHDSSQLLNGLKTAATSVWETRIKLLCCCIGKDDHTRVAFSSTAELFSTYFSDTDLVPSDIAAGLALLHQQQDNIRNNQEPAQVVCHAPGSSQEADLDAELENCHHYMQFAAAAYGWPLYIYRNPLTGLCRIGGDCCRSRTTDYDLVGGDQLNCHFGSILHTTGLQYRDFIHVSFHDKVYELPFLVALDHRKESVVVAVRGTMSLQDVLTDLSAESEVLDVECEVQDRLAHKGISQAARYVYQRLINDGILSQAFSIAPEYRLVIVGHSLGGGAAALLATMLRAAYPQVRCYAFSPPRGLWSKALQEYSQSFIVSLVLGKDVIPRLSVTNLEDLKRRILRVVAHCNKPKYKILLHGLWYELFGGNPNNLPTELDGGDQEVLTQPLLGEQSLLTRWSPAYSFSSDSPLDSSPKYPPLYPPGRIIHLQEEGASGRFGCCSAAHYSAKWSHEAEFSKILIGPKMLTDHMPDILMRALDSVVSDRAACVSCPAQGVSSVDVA
# MsrA act = bovine MsrA enzyme activators, primary screen, biochemical, absorbance, HTS; Methionine sulfoxide reductase A (Bos taurus); purified bovine MsrA, absorbance read-out; activation, % at 10.6 µM; hit rate 0.3% among 360,000; AID 602163, 2012; in the data active = activation above about 7.5%;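 also: 0% = vehicle and 100% = reference activator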
# MT1-MMP act inh = blockers of MT1-MMP proenzyme processing, primary screen, HT1080 RFP-PRO-GFP cells, GFP/RFP fluorescence. GFP/RFP ratio change, % at 20 µM. hit rate 0.061% among 360,000. GFP/RFP ratio fluorescence, overnight; percent of plate control window, DMSO zero. Matrix metalloproteinase-14 (Homo sapiens), P50281;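 active = GFP/RFP ratio change of at least 30% with cell ATP level not reduced by more than half and red fluorescence within 50% of control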
#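 Test system: HT1080 RFP-PRO-GFP cells; Benchmarks: DMSO and RFP-L50D-GFP cell wells; Timing: cells overnight before dosing, compound overnight, 37 °C, 5% CO2; Compound: one 20 µM compound dose with 1% DMSO; Read-out: GFP/RFP fluorescence ratio.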
# MsrA inh confirm = bovine MsrA inhibitors, retest, confirmation, biochemical, absorbance, HTS | inhibition, % at 15.5 µM | hit rate 41% among 2,300 | shares compounds with MsrA inh | purified bovine MsrA, absorbance read-out;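 also: coupled to thioredoxin reductase with NADPH and selenocystamine and DMSO as substrate; 0% = vehicle only and 100% = full effect of reference inhibitor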
# The depositor's hits bear a star; . = not tested or not shown. Sampled rows, rich in hits. Any-hit rate of the full collection: about 1.8%. Rule as the data show it, unless noted: active = inhibition above about 4.5%; inactive = the rest.
SMILES,beta cell repl,MsrA inh,SKN-1 inh,DAGLB inh,MsrA act,MT1-MMP act inh,MsrA inh confirm
CC(C)n1c(O)c(C=NCc2ccccc2)c(=O)[nH]c1=S,-2.0,5.2*,-2.6,3.3,-4.6,1.2,2.4
O=c1[nH]c(=S)n(C2CC2)c(O)c1C=NCC1CCCO1 (stereo not drawn),0.8,6.2*,-17.0,-1.6,-7.3,-1.2,3.2
O=c1[nH]c(=S)n(Cc2ccc(F)cc2)c(O)c1C=NCC1CCCO1 (stereo not drawn),-3.4,5.7*,-24.5,0.1,-4.5,-6.9,3.3
CC(C)(C)c1cc([N+](=O)[O-])cc(C(C)(C)C)c1O,-6.0,22.0*,.,.,.,.,17.6*
COc1ccc(C=C2C(=O)NC(=S)NC2=O)cc1OC,.,0.4,-2.8,4.0,-2.5,-2.7,.
O=c1[nH]c(=O)n(-c2cccc(Cl)c2)c(O)c1C=NCCCN1CCOCC1,0.6,12.8*,-5.4,-6.9,-0.7,6.4,6.8*
C=C1C(C)C2C(Cc3ccccc3)NC(=O)C23OC(=O)/C=C/C(O)CCCC(C)C/C=C/C3C1O (stereo not drawn),.,-0.1,3.9,1.2,-2.0,3.9,.
CC(=O)/C=C/c1ccccc1,-2.3,-0.5,2.4,-2.4,-0.4,2.6,.
C[C@]12CC[C@H](O)C[C@H]1CC[C@@H]1[C@@H]2CC[C@]2(C)C(=O)CC[C@@H]12,1.6,1.2,5.1,-1.8,3.9,4.0,.
CC(C)NC1(c2ccccc2)CCCCC1,.,-0.5,.,.,.,.,.
CCOc1cc(C=C2C(=O)NC(=S)NC2=O)ccc1O,.,4.8*,-6.7,-2.9,-5.7,-0.8,2.3
O=c1[nH]c(=S)n(Cc2ccc(F)cc2)c(O)c1/C=N/N1CCCCC1,0.0,2.2,7.9,6.2,-1.0,0.1,.
N/C(=N\[N+](=O)[O-])N/N=C/c1ccc(O)cc1,-0.6,5.3*,-1.8,0.9,-7.1,-1.7,4.3
CCOCC1(CCc2ccccc2)C(=O)NC(=S)NC1=O,.,0.7,-0.4,-0.8,-13.2,-4.6,.
COc1ccc(-c2cc(=Nc3ccccc3)c3cc(C)ccc3o2)cc1,-5.6,1.5,7.1,-13.7,-2.6,0.8,.
N/C(=N\N=C\c1ccc(O)cc1O)N[N+](=O)[O-],-2.8,4.2,-8.9,0.9,-5.7,2.8,.
COC1=C(C)C(=O)C2=C(C1=O)C(CO)N1C(C#N)C3CC4C(C1C2N1CCOC41)N3C (stereo not drawn),.,1.4,3.2,-3.6,-6.0,-1.3,.
Cc1ccc(-n2c(O)c(C=NCCN3CCOCC3)c(=O)[nH]c2=O)cc1,-4.0,0.1,-28.1,-1.6,-3.6,0.5,.
COc1ccc(-c2cc(=NCCC(=O)O)c3cc(C)ccc3o2)cc1,.,4.8*,16.0,-3.1,-4.7,0.8,4.6*
O=c1[nH]c(=S)n(Cc2ccc(F)cc2)c(O)c1C=NCc1cccnc1,-0.5,4.8*,4.3,1.0,-7.9,-5.3,3.9
COC1=C(OC)[C@]23CCc4ccc(OC)c(OC)c4[C@]2(CCN3C)CC1=O,-2.6,-0.5,-7.7,-0.5,-13.5,2.4,.
O=C(/C=C/C=C/c1ccccc1)CC1(O)C(=O)Nc2ccccc21 (stereo not drawn),-4.9,7.2*,25.4,0.3,-4.4,-12.5,5.6*
O=C(NN=Cc1ccc(N(CCCl)CCCl)cc1)C(=O)c1c[nH]c2ccccc12,.,6.0*,-1.8,2.6,-8.1,-5.1,1.9
Cc1ccccc1-c1ccc2n1Cc1cnnn1-c1ccccc1-2,.,5.5*,7.9,-3.7,-4.3,-2.0,0.3
